Data published in ChEMBL document CHEMBL5154792, “A New Amino Acid for Improving Permeability and Solubility in Macrocyclic Peptides through Side Chain-to-Backbone Hydrogen Bonding” (J Med Chem, 2022).
Converted amounts (≈) assume the structure as drawn.

What was measured:
[1] = Apparent permeability of the compound after 15 hrs by UPLC-MS based PAMPA; format: ADME; conditions: for Papp at 15 h: PAMPA; for Papp: pampa, 15 h
In short: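 Donor: 2 µM peptide in PBS pH 7.4 with 5% DMSO final. Acceptor: 5% DMSO in PBS. Membrane of 1% (w/v) soybean lecithin in n-dodecane. Incubated ~15 h at room temperature (exact time recorded) in a humidified sealed chamber. Donor and acceptor wells quantified by UPLC-MS in quadruplicate. Papp derived from %T (acceptor vs theoretical equilibrium) using membrane area 240 mm2.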

[2] = Thermodynamic solubility of the compound at pH 7.4 after 24 hrs by UPLC-MS analysis; format: physicochemical; conditions: buffer, read-out: Therm_solubility
In short: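 10 mM DMSO stocks were dried down, redissolved in PBS pH 7.4 (maximum 2 mM), sonicated 1 h, then gently agitated ~24 h at 37 °C. Filtered through 0.7 µm glass fiber, diluted up to 40-fold in MeCN and quantified by UPLC-MS against standard curves (50 µM to 0.1 µM in DMSO).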

SMILES | Papp at 15 h [1] | solubility thermodynamic at 24 h [2] | Papp [1]
CC(C)C[C@@H]1NC(=O)[C@@H](CC(C)C)NC(=O)[C@@H](CCC(=O)N2CCCC2)NC(=O)[C@@H](CC(C)C)NC(=O)[C@@H](CC(C)C)NC(=O)[C@H]2CCCN2C1=O | 1.3 ×10⁻⁶ cm/s | 460 µM (≈ 337 µg/mL) | 
CC(C)C[C@@H]1NC(=O)[C@@H](CC(C)C)NC(=O)[C@@H](CC(C)C)NC(=O)[C@@H](CC(C)C)NC(=O)[C@H]2CCCN2C(=O)[C@H](CCC(=O)N2CCCC2)NC1=O | 0.66 ×10⁻⁶ cm/s | 720 µM (≈ 527 µg/mL) | 
CC(C)C[C@@H]1NC(=O)[C@@H](CC(C)C)NC(=O)[C@@H](CC(C)C)NC(=O)[C@@H](CC(C)C)NC(=O)[C@@H](CCC(=O)N2CCCC2)NC(=O)[C@H]2CCCN2C1=O |  | 610 µM (≈ 447 µg/mL) | 0.56 10^-6 cm/s
CC(C)C[C@@H]1NC(=O)[C@H](CCC(=O)N2CCCC2)NC(=O)[C@@H](CC(C)C)NC(=O)[C@@H](CC(C)C)NC(=O)[C@@H](CC(C)C)NC(=O)[C@H]2CCCN2C1=O | 0.32 ×10⁻⁶ cm/s | 510 µM (≈ 373 µg/mL) | 
CC(C)C[C@@H]1NC(=O)[C@@H](CC(C)C)NC(=O)[C@H](CC(C)C)NC(=O)[C@@H](CCC(=O)N2CCCC2)NC(=O)[C@H]2CCCN2C(=O)[C@H](CC(C)C)NC1=O |  | 730 µM (≈ 534 µg/mL) | 1.5 10^-6 cm/s
CC(C)C[C@@H]1NC(=O)[C@@H](CCC(=O)N2CCCC2)NC(=O)[C@@H](CC(C)C)NC(=O)[C@@H](CC(C)C)NC(=O)[C@H]2CCCN2C(=O)[C@H](CC(C)C)NC1=O | 0.3 ×10⁻⁶ cm/s | 580 µM (≈ 425 µg/mL) | 
CC(C)C[C@@H]1NC(=O)[C@@H](CC(C)C)NC(=O)[C@H]2CCCN2C(=O)[C@H](CC(C)C)NC(=O)[C@H](CCC(=O)N2CCCC2)NC(=O)[C@@H](CC(C)C)NC1=O | 0.28 ×10⁻⁶ cm/s | 550 µM (≈ 403 µg/mL) | 
CC(C)C[C@@H]1NC(=O)[C@@H](CC(C)C)NC(=O)[C@@H](CCC(=O)N2CCCC2)NC(=O)[C@@H](CC(C)C)NC(=O)[C@H]2CCCN2C(=O)[C@H](CC(C)C)NC1=O | 0.66 ×10⁻⁶ cm/s | 550 µM (≈ 403 µg/mL) | 
CC(C)C[C@@H]1NC(=O)[C@@H](CCC(=O)N2CCCC2)NC(=O)[C@H](CC(C)C)NC(=O)[C@@H](CC(C)C)NC(=O)[C@H]2CCCN2C(=O)[C@H](CC(C)C)NC1=O | 0.14 ×10⁻⁶ cm/s | 580 µM (≈ 425 µg/mL) | 
CC(C)C[C@@H]1NC(=O)[C@@H](CC(C)C)NC(=O)[C@H](CCC(=O)N2CCCC2)NC(=O)[C@@H](CC(C)C)NC(=O)[C@H]2CCCN2C(=O)[C@H](CC(C)C)NC1=O | 0.23 ×10⁻⁶ cm/s | 140 µM (≈ 102 µg/mL) | 
CC(C)C[C@@H]1NC(=O)[C@@H](CC(C)C)NC(=O)[C@H](CC(C)C)NC(=O)[C@@H](CC(C)C)NC(=O)[C@H]2CCCN2C(=O)[C@H](CCC(=O)N2CCCC2)NC1=O | 0.18 ×10⁻⁶ cm/s | 600 µM (≈ 439 µg/mL) | 
CC(C)C[C@@H]1NC(=O)[C@@H](CC(C)C)NC(=O)[C@@H](CC(C)C)NC(=O)[C@@H](CCC(=O)N2CCCC2)NC(=O)[C@H]2CCCN2C(=O)[C@H](CC(C)C)NC1=O |  | 640 µM (≈ 468 µg/mL) | 1.7 10^-6 cm/s
CC(C)C[C@H]1NC(=O)[C@H]2CCCN2C(=O)[C@H](CCC(=O)N2CCCC2)NC(=O)[C@@H](CC(C)C)NC(=O)[C@@H](CC(C)C)NC(=O)[C@@H](CC(C)C)NC1=O | 1.5 ×10⁻⁶ cm/s | 560 µM (≈ 410 µg/mL) | 

The remaining lines, values ahead:

Papp at 15 h [1] | solubility thermodynamic at 24 h [2] | Papp [1] | SMILES
 | 16 µM (≈ 10.6 µg/mL) | 8.1 10^-6 cm/s | CC(C)C[C@@H]1NC(=O)[C@@H](CC(C)C)NC(=O)[C@@H](CC(C)C)NC(=O)[C@@H](CC(C)C)NC(=O)[C@H]2CCCN2C(=O)[C@H](CC(C)C)NC1=O
0.7 ×10⁻⁶ cm/s | 1660 µM (≈ 1170 µg/mL) |  | CC(C)C[C@@H]1NC(=O)[C@@H](CC(C)C)NC(=O)[C@H](CC(C)C)NC(=O)[C@@H](CCC(=O)N(C)C)NC(=O)[C@H]2CCCN2C(=O)[C@H](CC(C)C)NC1=O
0.56 ×10⁻⁶ cm/s | 670 µM (≈ 481 µg/mL) |  | CC(C)C[C@@H]1NC(=O)[C@@H](CC(C)C)NC(=O)[C@H](CC(C)C)NC(=O)[C@@H](CC(=O)N2CCCC2)NC(=O)[C@H]2CCCN2C(=O)[C@H](CC(C)C)NC1=O
0.28 ×10⁻⁶ cm/s | 1120 µM (≈ 775 µg/mL) |  | CC(C)C[C@@H]1NC(=O)[C@@H](CC(C)C)NC(=O)[C@H](CC(C)C)NC(=O)[C@@H](CC(=O)N(C)C)NC(=O)[C@H]2CCCN2C(=O)[C@H](CC(C)C)NC1=O
 | 63 µM (≈ 41.8 µg/mL) | 8 10^-6 cm/s | CC(C)C[C@@H]1NC(=O)[C@@H](CC(C)C)NC(=O)[C@H](CC(C)C)NC(=O)[C@@H](CC(C)C)NC(=O)[C@H]2CCCN2C(=O)[C@H](CC(C)C)NC1=O
0.13 ×10⁻⁶ cm/s | 550 µM (≈ 403 µg/mL) |  | CC(C)C[C@@H]1NC(=O)[C@@H](CCC(=O)N2CCCC2)NC(=O)[C@@H](CC(C)C)NC(=O)[C@@H](CC(C)C)NC(=O)[C@@H](CC(C)C)NC(=O)[C@H]2CCCN2C1=O
 | 240 µM (≈ 159 µg/mL) | 5.3 10^-6 cm/s | CC(C)C[C@@H]1NC(=O)[C@@H](CC(C)C)NC(=O)[C@@H](CC(C)C)NC(=O)[C@@H](CC(C)C)NC(=O)[C@@H](CC(C)C)NC(=O)[C@H]2CCCN2C1=O
2 ×10⁻⁶ cm/s | 710 µM (≈ 492 µg/mL) |  | COC(=O)CC[C@H]1NC(=O)[C@H]2CCCN2C(=O)[C@H](CC(C)C)NC(=O)[C@H](CC(C)C)NC(=O)[C@@H](CC(C)C)NC(=O)[C@H](CC(C)C)NC1=O
1.1 ×10⁻⁶ cm/s | 450 µM (≈ 329 µg/mL) |  | CC(C)C[C@@H]1NC(=O)[C@@H](CC(C)C)NC(=O)[C@@H](CC(C)C)NC(=O)[C@@H](CCC(=O)N2CCCC2)NC(=O)[C@@H](CC(C)C)NC(=O)[C@H]2CCCN2C1=O
